Data set [1] deals with Rattus norvegicus. The experiment in a line: The total 54 h urinary excretion of unchanged compound reported as log (percent X 10) of the administered dose. As to conditions: in vivo.
For data set [2] the following is noted: octanol/water.
The nature of data set [3]: The octanol/water partition coefficient was determined. Type of data set: physicochemical. To be noted: read-out: Log K. The procedure, abridged:
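Classical shake-flask octanol/water partitioning with 1 M ammonium chloride buffer, pH 9.0, as the aqueous phase. For one compound the aqueous phase was 0.14 M sodium acetate-barbital buffer, pH 3.6. Concentrations in the octanol and/or aqueous layer were read by UV spectrophotometry.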

Data set [4] can be described thus: The amount of unchanged compound in urine collected at 0-36 hr after treatment. To be noted: rat.
Data set [5] has as its system Rattus norvegicus. As to the kind of experiment: The total 36 hr urinary excretion of unchanged compound reported as log (percent X 10) of the administered dose. As to conditions: in vivo.
Data set [6] is described as follows: The amount of unchanged compound in urine collected at 0-72 h after treatment. As to conditions: rat.
Data set [7] relates to Rattus norvegicus. As to the kind of experiment: The total 18 hr urinary excretion of unchanged compound reported as log (percent X 10) of the administered dose. To be noted: in vivo.
Data set [8] can be described thus: The amount of unchanged compound detected in urine collected at 0-18 hr after treatment. To be noted: rat.
Data set [9] is described as follows: The amount of unchanged compound in urine collected at 0-54 hr after treatment. To be noted: rat.
In data set [10] the test system is Rattus norvegicus. The experiment in a line: The total 72 hr urinary excretion of unchanged compound reported as log (percent X 10) of the administered dose. As to conditions: in vivo.
Data set [11] concerns Rattus norvegicus. As to the kind of experiment: The total 18 hr urinary excretion of the unchanged form of compound in urine was reported as log (percent X 10) of the administered dose by HPLC technique. To be noted: in vivo. Type of data set: ADME, organism-based. The method, boiled down: (§1)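 Female Sprague-Dawley rats (200 ± 20 g) on chow diet, three per compound, dosed ip in Me2SO (50 μmol mL⁻¹ kg⁻¹). Urine pooled over 0-18 h. One mL urine was spiked with internal standard and extracted, the residue was taken up in 200 μL methanol, and 10-20 μL was injected for HPLC of the unchanged drug. Values expressed as log (percent × 10) of dose.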

Data set [12] in a line: Partition coefficient (logP). As to conditions: octanol/water.
For data set [13], the species on record is Rattus norvegicus. The experiment in a line: (§2) The amount of the unchanged form of compound detected in the urine samples collected at 0-18 hr after the treatment by HPLC technique. The class given is functional. The method, boiled down:
as §1

A short description of another data set: in vivo. To be noted: rat, urine.
Data set [14] is filed under the species Rattus norvegicus. To be noted: in vivo, 18 h.
Data set [15] in a line: as §2. To be noted: rat, read-out: Amount excreted. The class given is ADME, organism-based. The method, boiled down: as §1

For the compound `Cc1ncc([N+](=O)[O-])n1CC(O)CO` (stereo not drawn), the “Log BR” value was found to be 2.822 in the data set on Rattus norvegicus [1], 2.808 in the data set with Rattus norvegicus [5], 2.155 with Rattus norvegicus [7] and 2.822 in the data set on Rattus norvegicus [10]. Further, the “Log k'” value in data set [2] is reported as -0.199. Also, the logP in data set [3] is -0.63. Further, the dose excreted was determined as 64.3% in [4], 66.4% in data set [6], 14.3% in [8] and 66.4% in data set [9].
On to `Cc1ncc([N+](=O)[O-])n1CCS(C)(=O)=O`, for which the “Log BR” value in the data set on Rattus norvegicus [1] was determined as 2.448; in the data set on Rattus norvegicus [5] it was 2.446; in the data set with Rattus norvegicus [7], 2.401; in the data set with Rattus norvegicus [10], 2.448. Further, in data set [2], the “Log k'” value was -0.097. In addition, the dose excreted is 27.9% in data set [4], 28% in data set [6], 25.2% in [8] and 28% in data set [9]. In addition, the “log(10 × % of dose excreted unchanged in urine)” value in the data set with Rattus norvegicus [11] was 2.394. Besides, the logP in data set [12] is -0.35. The compound further had an Amount excreted in the data set filed under Rattus norvegicus [13] of 24.8%.
As to `Cc1ncc([N+](=O)[O-])n1CC(O)Cn1c([N+](=O)[O-])cnc1C`, the “Log BR” value in the data set with Rattus norvegicus [1] came to 2.358; with Rattus norvegicus [5], 2.358; in the data set with Rattus norvegicus [7] it was 2.26; in the data set listed under Rattus norvegicus [14], 2.196; with Rattus norvegicus [10], 2.358. The “Log k'” value in [2] was found to be 0.199. Besides, the dose excreted in “in vivo” turned out to be 15.7%; in data set [4], 22.8%; in data set [6], 22.8%; in data set [8] it was 18.2%; in data set [9], 22.8%. For the same compound, in data set [12], the logP is 0.31.
`Cc1ncc([N+](=O)[O-])n1CCO` [METRONIDAZOLE]: the “Log BR” value in the data set with Rattus norvegicus [1] is reported as 2.692; in the data set with Rattus norvegicus [5] it was 2.692; in the data set with Rattus norvegicus [7], 2.484; in the data set on Rattus norvegicus [10] it was 2.692. Moreover, in [2], the “Log k'” value is -0.067. Further, the dose excreted turned out to be 49.2% in [4]; 25% in data set [15]; 49.2% in [6]; 30.5% in [8]; 49.2% in [9]. The “log(10 × % of dose excreted unchanged in urine)” value in the data set on Rattus norvegicus [11] amounted to 2.407. Also, in data set [12], the logP was -0.1.
`CCS(=O)(=O)CCn1c([N+](=O)[O-])cnc1C` [TINIDAZOLE]: the “Log BR” value in the data set with Rattus norvegicus [1] turned out to be 2.822; in the data set on Rattus norvegicus [5], 2.822; in the data set on Rattus norvegicus [7], 2.468; in the data set on Rattus norvegicus [10] it was 2.822. Besides, in data set [2], the “Log k'” value is -0.125. Further, the dose excreted amounted to 66.3% in data set [4]; 27.3% in data set [15]; 66.3% in data set [6]; 29.4% in data set [8]; 66.3% in data set [9]. Besides, the “log(10 × % of dose excreted unchanged in urine)” value in the data set on Rattus norvegicus [11] was 2.436. The same compound had a logP in data set [12] of -0.36.

Values taken from ChEMBL document CHEMBL1123508, “Relationship between lipophilic character and urinary excretion of nitroimidazoles and nitrothiazoles in rats” (J Med Chem, 1986).
